The EternaBench riboswitch data

System: MS2 coat protein
Assay: apparent Kd, MS2 coat protein; higher = weaker binding; RNA-MaP array; FMN 200 µM where present
Method in brief: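 On Illumina sequencing-chip clusters, designs were transcribed by stalled E. coli RNA polymerase and titrated with SNAP-549-labelled MS2 coat protein (0.7 or 1.5 nM, doubling to 3 µM), without and then with constant ligand, in 100 mM Tris-HCl pH 7.5, 80 mM KCl, 4 mM MgCl2, BSA, DTT, yeast tRNA and Tween-20. Apparent Kd is the median of filtered per-cluster curve fits to green signal normalised to red-channel RNA signal and control-cluster median Fmax.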

[1] = designed as: ON switch for flavin mononucleotide, no ligand
[2] = ligand present: flavin mononucleotide, designed as: ON switch for flavin mononucleotide
[3] = designed as: OFF switch for flavin mononucleotide, no ligand
[4] = ligand present: flavin mononucleotide, designed as: OFF switch for flavin mononucleotide

Sequence	apparent Kd [1] [µM]	apparent Kd [2] [µM]	apparent Kd [3] [µM]	apparent Kd [4] [µM]
GGCGGACGAAACAUGAGGAUCACCCAUGUGUUAUAAUUAAUAUAGGAUAUGUUUAUACUUUUUGGGCAGAAGGAUGAUAAUGCC	0.0185	0.0162		
CCAUCAGCGAACGAUACGAAUGGACAUGAGGAUCACCCAUGUAGAAGGACAGGAGAAUAACGGCUGUAGGAUAUACAUUUAGUG			0.0403	0.0312
GUCAUUAAACAGAAGGUGUUGUACAUGAGGAUCACCCAUGUUUAUCUAAUUAAAUUUGUAAUUAACAAGGAUAUGUACUAAUCG	0.231	0.131		
AAUUAUUUACAGAAGGAGUAAGAUUAUGUAUUACUAGGAUAUGUUCACAUGAGGAUCACCCAUGUACUAGUUGGUUUUUUAUGU			0.0105	0.0171
UCAUCAGCGGGCGGGUCGGUUGGACAUGAGGAUCACCCAUGUAGAAGGACCGGUGGACUCCGCCGGUAGGAUAUACAUUUGGUG			0.0321	0.0189
GGGUACAGCGGAGGAUAUCAUGUAAAUACAUGAGGAUCACCCAUGUCGAUGGAGACAUCGGAGAUUGAGAAGGCCGAUGUACCG	0.173	0.00999		
GCUAUCGGGUGAGGAUAUAUGAUUGUGAUUAAAAUAGAAGGCAUCUCAGAAGACAUGAGGAUCACCCAUGUAGUUAAGAUGGCU	0.0153	0.0128		
GUCAGCUCGUGAGGAUAUACAACACUGCUUCGGCAGUGUAUUAAGAUAACAUGAGGAUCACCCAUGUAGAAGGCACGAGCUGAU			0.00558	0.00848
CAGCGCUGUCGAGAGGAUAUGCGGUGAUGGACAUGAGGAUCACCCAUGUUAGCGAUAGUAUUACGGUAGAAGGCUCUACAGCUGC	0.0922	0.0167		
GCUCCCGGUGUCAGGAUAUAGAGUUGGAAACGCCACUAGAAGGGACAUGAGGAUCACCCAUGUCAAGUUCGCUC			0.0149	0.0149
GGAAAACAUGAGGAUCACCCAUGUGAGGAUAUCGAUGUCCAGAGAGAGGUGCGGGACUCGAGAAGGCACUUGGA			0.0445	0.0874
AGCAUGCUAGGAUAUACGAAACAUUAGGGUUCUUUGUAUAAACAUGAGGAUCACCCAUGUAGAAGGAGCGUGCA			0.0461	0.169
UUCCUGUCAGGAUAUGACUAGAUGCACGAAAGUGUUUUUAGUUAGAAGGGACAUGAGGAUCACCCAUGUAGUCC			0.0241	0.04
CGAUAUUAUGUCAGGAUAUACAUUGCGAAAGCAAUGUAGAAGGGACAUGAGGAUCACCCAUGUUCCUACUAUCG			0.0123	0.0157
UAUAAUCGAGGAUAUACAUGAGGAUCACCCAUGUGUUGCCGCGUGAUGUGUUUGUCAGGUAGAAGGCGAUUAUA			0.2	0.0438
UUGAGGUAGGAGAAGGACAGAGGCGGAAACACAAACAUGAGGAUCACCCAUGUAGGAUAUCCUACCUAACGAGGAUACCUCAAG			0.0147	0.0267
AUCGUGUUAGGAUAUACACGACGCUGGGUAGCUAGCGGAGGGUAGAAGGGACAUGAGGAUCACCCAUGUUCGGG			0.157	0.282
CAGCCCUGAGGAUAUCCAUCCUUGUACAUGAGGAUCACCCAUGUUUUCCUCUGGGCUUUGGGAGAAGGCAGGUAUC			0.0746	0.0771
UAGAAUCGAGGAUAUACAUGAGGAUCACCCAUGUGUUGCCGCGUGAUGUGUUUGUCAGGUAGAAGGCGAUUAUA			0.0644	0.266
UAAUCUCAGAUAGGAUAUAUAGGAUAACUUAAGACCUAACAUGAGGAUCACCCAUGUGAUUAUUCGUAGAAGGAUCAUUGAACU	0.254	0.251		
GCAUGCAAGUAGAAGGUCGGAUAUUUUGAUACCGAAGGAUAUGCAGAAUCAUAUCCACAUGAUAACAUGAGGAUCACCCAUGUA			0.0153	0.0127

Sequence	apparent Kd [1] [µM]	apparent Kd [2] [µM]	apparent Kd [3] [µM]	apparent Kd [4] [µM]
CUGUCGAUAUCAGGAUAUCGAUUAACUACAUGAGGAUCACCCAUGUUGACAUGGAAUAUAACUUGCGAGAAGGGAUAACGAUAG	0.0234	0.0138		
GUACAGCGACAUGAGGAUCACCCAUGUAGCCGCCGAUCGUCGCAGGAUAUGGCAAAGGUUAACAGUCAGAAGGGUGAUGUUCGA	0.0736	0.0413		
AACGAGCAGUAGAAGGCGUGUCUACGGACAUGAGGAUCACCCAUGUUGUGACUCCGAAAGGAGCGCGAGGAUAUACUGCUCAAA	0.0103	0.00657		
GUACCUUAUGAGAAGGCGGUCAUGAAACAUGAUCGAGGAUAUCAUGUAAACAUGAGGAUCACCCAUGUAUGGGUAUUAUGGUAG	0.0702	0.0138		
GCCUGCUGGCAAGGAUAUUCUGUGCGGUUCCGGCUCGUGUCUGUUACAUGAGGAUCACCCAUGUGGGAGAAGGUGUCUGUGGCC			0.00621	0.00588
AGGAAACAUGAGGAUCACCCAUGUAAAAAAGUGGGAGGAUAUACUAGAAGAAACAAAAUAGUAGAAGGCCUAAAAA	0.0473	0.0249		
GUCAGCUCGUGAGGAUAUACAACACUGCUUCGGCCGUGUAUUAAGAUCACAUGAGGAUCACCCAUGUAGAAGGCACGAGCUGAU			0.0136	0.228
AUUACAUGAGGAUCACCCAUGUACAGCACGUUUCAAUACAGUGAGGAUAUACGAAAUGUAGGAACGUAGAAGGCACUGGGUGCA	0.265	0.0681		
UAUAUAUAGUAAGGAUAUGUAAUUGUUUUAUAAACAGAAGGUACUGACAUGAGGAUCACCCAUGUUUUAGUGUGGGCAUGUAGA			0.0574	0.0788
CUUUCGUUAGCAGGAUAUGGACAGGCCUGUCCGUCUUGAGUCAGUAACAUGAGGAUCACCCAUGUCCAGAAGGGCUCGAAGGGA			0.0177	0.0324
GCGUUAAAGAUCCAUUUUUACAACAUGAGGAUCACCCAUGUGCAGGAUAUCGAAUGUUUUAUAUUCGAGAAGGGCAAUUUCCGC			0.0703	0.0993
GCUGCAUAGGCAGGAUAUACAAUAAUUCGAAUAAAAUAUAACGAAUUAACAUGAGGAUCACCCAUGUAGAAGGGCCUGUGCAGU			0.00632	0.0104
CCAUGUUAGCAGGAUAUGCAAUAAAUCUUUUAAGCAGAAGGGCUUACAUGAGGAUCACCCAUGUAUAAUUUCAA			0.0503	0.116
UUUUACUAGUAAGGAUAUAUUAGCGAUUAGCUUGUAGAAGGUACAGUCUUAUGUAUAACAUGUUAACAUGAGGAUCACCCAUGU	0.052	0.0342		
AGUAGAUCAGGAUAUACGUGAAAGGUCAAAGUGUCCCUACUACAUGAGGAUCACCCAUGUAGAAGGGAUCUACA			0.0134	0.0146
GCUCGAUGUGCUGAAAACAUGAGGAUCACCCAUGUAGAUGAUCAGGAUAUUUACGUGCUUUAUGUAGAGAAGGGAUCAUCGAGC	0.064	0.0277		
UACAAUGGAGGAUAUAUGGUCAUACACAUGAGGAUCACCCAUGUCGCGAGUCGUGUAUCCAUAGAAGGCUGUAGUG			0.0137	0.0156
GUGGAGUACGUAGGAUAUGUAGGAUAUUCCUACAUGAGGAUCACCCAUGUUUACAUGGAAGAAGGACAGAAGGACGUGCUCCAG	1.43	0.0143		
CGAAACAACACAACGAAGCAGGUACCAGAAGGGACGGCGUCACAUGAGGAUCACCCAUGUUGCAGUCAGGAUAUGGGCCAUCCU	0.0331	0.00695		
AAAAAGGGAGGAUAUACAUGAGGAUCACCCAUGUAAAAAAAAACAAAAAAAAAAAAAAGUAGAAGGCCCAAAAA			0.0548	0.0478
GUAGCAUACGGAGGAUAUCCAUACCGGAAACGGACAUGAGGAUCACCCAUGUGGCGAAAGCCUUGGGAGAAGGCCGUAUGCUAC	0.00463	0.00367		
